MT1-MMP txn act: MT1-MMP promoter transcription activation; HT1080 MT1-MMP promoter luciferase reporter, luminescence, overnight; stronger effect = higher value; activation factor at 10 µM; hit rate 0.16% among 86,000; AID 750;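 active means activation factor of at least 2 for MT1-MMP transcription at 10 µM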
JNK3 inh: JNK3 (human) kinase inhibition. P53779. purified JNK3 kinase activity, HTS. inhibition, % at 8 µM. hit rate 0.61% among 60,000. AID 746; in the data active means inhibition above about 17%;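 further: 0% = DMSO and 100% = reference inhibitor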
ROCK2 inh: inhibitors of human Rho kinase 2. inhibition, % at 6 µM. purified ROCK2, Kinase-Glo ATP depletion luminescence. O75116. AID 604. hit rate 0.35% among 60,000;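 active means inhibition above the screen-wide mean inhibition plus 3 SD, cut at about 18% in these data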;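 further: plate controls were DMSO wells for no effect and Y-27632 control wells after no-enzyme background subtraction for full effect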
RORa activator: RORA (human) activation | CHO-K1 Gal4-RORA LBD luciferase reporter, luminescence; percent increase over mock-subtracted basal signal | activation, % at 10 µM | hit rate 1.5% among 65,000;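 active means activation above the mean of all tested compounds plus 3 SD, cut at about 49% in these data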;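 further: 0% = DMSO-treated RORA cells and 100% = added signal equal to DMSO minus mock-transfected cells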
SF1 activator: activators of human nuclear receptor SF-1. CHO-K1 Gal4-SF-1 LBD luciferase reporter; % increase over DMSO SF-1-specific signal. hit rate 1.9% among 65,000. AID 522. activation, % at 10 µM;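 active means activation above the mean activation of all tested compounds plus 3 SD, cut at about 50% in these data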
Target sequence (Q13285 whole entry, looked up, the tested form may be a part): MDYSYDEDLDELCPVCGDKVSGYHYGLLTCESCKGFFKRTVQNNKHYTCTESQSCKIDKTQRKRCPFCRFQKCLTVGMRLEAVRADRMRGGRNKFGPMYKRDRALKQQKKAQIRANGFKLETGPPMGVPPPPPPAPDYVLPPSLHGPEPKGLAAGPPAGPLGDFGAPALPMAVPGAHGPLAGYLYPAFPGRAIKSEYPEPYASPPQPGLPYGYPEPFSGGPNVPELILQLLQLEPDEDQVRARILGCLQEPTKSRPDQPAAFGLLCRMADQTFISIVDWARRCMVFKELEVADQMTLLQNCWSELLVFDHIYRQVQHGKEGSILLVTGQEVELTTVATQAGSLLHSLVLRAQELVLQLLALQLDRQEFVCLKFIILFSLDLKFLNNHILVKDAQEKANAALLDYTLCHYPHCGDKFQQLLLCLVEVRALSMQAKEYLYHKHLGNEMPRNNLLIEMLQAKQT
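Compound – one dose, 10 µM compound, 1% DMSO · Test system – transient Gal4-SF-1 LBD reporter, CHO-K1 · Input – 4,000 cells in each well · Read-out basis – percent activation relative to DMSO median and mock-transfected background · Replicates – single measurement per compound · Technique – steady-glow luciferase luminescence, read after 15 min reagent incubation · Timing – 20 h compound treatment, 37 °C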
PKA kinase inh: blocks human protein kinase A activity | P17612 | PKA Kemptide phosphorylation, Kinase-Glo ATP luminescence | inhibition, % at 6 µM | hit rate 0.1% among 65,000;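 active means inhibition above the screen-wide mean inhibition plus 3 SD, cut at about 21% in these data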
Active calls of the source: *; x = not tested or not shown. Sampled rows, rich in hits. Any-hit rate of the full collection: about 2.5%.

SMILES	MT1-MMP txn act	JNK3 inh	ROCK2 inh	RORa activator	SF1 activator	PKA kinase inh
O=C(NCc1ccco1)c1cc2c(s1)CCCCC2	1.4	1	2	7	70*	-1
COC(=O)c1ccccc1NC(=O)COC(=O)c1ccc(C)c(NC(=O)c2ccco2)c1	1.1	5	6	-16	-5	7
Cc1nn(-c2nc3ccccc3s2)c(C)c1Oc1ccccc1O	1.6	5	7	66*	58*	16
COc1ccc(C)cc1-n1nnnc1SCc1nc2ccccc2s1	1.9	-2	2	50*	110*	3
O=C1Nc2ccccc2CCC1Sc1nnc(-c2ccc(Cl)cc2)s1 (stereo not given)	2.1*	x	x	x	x	x
O=C(N=C1SCC(=O)N1c1ccccc1Cl)c1ccco1	1.5	3	5	62*	55*	6
Fc1ccc(CSc2nc3ncc(Br)cc3[nH]2)cc1	1.3	x	x	x	x	x
Cc1nc2nc(-c3ccc(Cl)cc3)nn2c(C)c1Cl	1.7	x	x	x	x	x
CCN1CCN(C(=O)CCc2nc3ccccc3c(=O)[nH]2)CC1	1.1	x	x	x	x	x
Cc1nn(-c2ccccc2)c2sc(C(=O)O)cc12	1.1	x	x	-7	-8	0
Cc1cc(C(=O)CSc2nnc(-c3ccco3)o2)c(C)n1-c1ccc2c(c1)OCCO2	1.3	5	5	20	7	7
CCCCc1n[nH]c2c1/C(=N/O)CC(c1ccccc1)C2 (stereo not given)	1.3	x	x	16	12	-6
Fc1cc(F)c2nc(N3CCCCC3)sc2c1	1.7	0	6	32	65*	7
CCc1c2c(nc3ccc(N(C)C)cc13)-c1cccc(=O)n1C2	1	x	x	x	x	x
COC(=O)[C@@H]1C[C@@]2(O)[C@@H](O)[C@@H](O)[C@@H](O)C[C@H]2N1CC1CC1	1.1	x	x	x	x	x
C#CCn1c(=NC(=O)c2cccs2)sc2cccc(OC)c21	1.3	4	6	79*	76*	7
COc1cc(C(=O)Nc2ccc(-c3nc4cc(C)ccc4o3)c(O)c2)cc(OC)c1OC	1	-6	3	-22	13	11
O=S(=O)(CCc1nc2ccccc2s1)c1ccc(Cl)cc1	1	x	x	x	x	x
CCOC(=O)CSc1nc(-c2ccc3c(c2)OCO3)ccc1C#N	1.7	-4	-16	7	64*	0
CCOC(=O)CSc1nc2cc(OCC)ccc2cc1C#N	1.7	1	-3	53*	2	-2
O=C(c1ccccc1)c1ccc(N2CCOCC2)c(F)c1	1.3	-3	3	74*	46	6
COC(=O)c1c(C)[nH]c(C(=O)OCc2ccc(F)cc2)c1C	1.4	8	13	30	60*	5
Cc1nc2sc(-c3ccccc3)cc2c(=O)n1-n1cccc1	1.5	7	2	-2	89*	3
CCn1c(C(=O)N2CCC(C(=O)NCCCSC3CCCCC3)CC2)cc2sccc21	1	-10	-4	-6	1	-4
CCOC(=O)c1c(C(=O)OCC)c(C)n(N2C(=O)CSC2=S)c1C	1	2	-1	-4	-2	-3
SMILES	MT1-MMP txn act	JNK3 inh	ROCK2 inh	RORa activator	SF1 activator	PKA kinase inh
O=C1Cc2ccccc2N1c1c(Cl)cccc1Cl	2.2*	x	x	x	x	x
COc1cc(NS(=O)(=O)c2ccc3c(c2)n(C)c(=O)n3C)cc(OC)c1	1	x	x	x	x	x
CCOC(=O)N1CCN(C(=O)c2ccccc2-c2ccccc2)CC1	0.5	8	6	17	60*	12
Cc1noc(C(=O)Nc2ccc3c(c2)OCO3)c1Cl	1.5	-1	1	65*	61*	-8
O=C(CCn1cnc2ccccc2c1=O)Nc1ccc(S(=O)(=O)N2CCCC2)cc1	1	27*	-3	13	-16	6
COc1ccc(Cl)cc1-c1nc(-c2ccncc2)no1	1.3	x	x	18	14	-4
CCOC(=O)N1CCC(Nc2ncnc3c2cnn3-c2ccccc2)CC1	1	-2	-2	1	15	-4
Cc1oc2cc(O)cc(O)c2c(=O)c1-c1ccc2c(c1)OCCCO2	1.4	-7	0	58*	50*	7
C=C(N(C)C)[C@]1(C)C[C@H]1[C@H](NC(=O)CNC(=O)OCc1ccccc1)c1ccccc1	1.2	x	x	x	x	x
